Values after ≈ are worked out from the molar mass of the structure shown. Active and inactive are the calls of the source. The calls are words filed in the database; no cut-off is given here.
Assays:
MCF7 [1] = experiment: Cytotoxicity against human MCF7 cells at 80 ug/ml after 24 hrs by MTT assay; format: functional
How it was run: (§1)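 MCF-7 cells grown in DMEM with 1 mM pyruvate, 10 µg/mL insulin, 10% FBS and penicillin/streptomycin at 37 °C, 5% CO2. Exposed 24 h to 0.64–80 µg/mL (DMSO stocks diluted in medium). MTT added, A540 measured. Percent viability relative to untreated cells; IC50 derived. Three experiments with four wells per concentration.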

MCF7 [2] = experiment: Cytotoxicity against human MCF7 cells at 6.4 ug/ml after 24 hrs by MTT assay; format: functional; how it was run: as §1
MCF7 [3] = experiment: Inhibition of DNA synthesis in human MCF7 cells by BrdU incorporation assay; format: functional, cell-based; conditions: TDE = time-dependent effect
How it was run: (§2)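 MCF-7 cells (DMEM, pyruvate, insulin, 10% FBS) seeded at 1 × 10^3 cells/mL. Treated at three concentrations for 24 h or 48 h at 37 °C against DMSO control. Labelled with BrdU for 2 h, fixed, then anti-BrdU-POD for 90 min. Colorimetric substrate read at 492 nm after blank subtraction. Triplicate wells, repeated three times.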

HT-29 [4] = experiment: Induction of apoptosis in human HT-29 cells assessed as DNA fragmentation after 24 hrs by gel electrophoresis
MCF7 [5] = experiment: Cytotoxicity against human MCF7 cells at 1.6 ug/ml after 24 hrs by MTT assay; format: functional; how it was run: as §1
HT-29 [6] = experiment: Cytotoxicity against human HT-29 cells after 24 hrs by MTT assay; format: functional, cell-based; conditions: HT-29, 24 h
How it was run: (§3)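 HT-29 cells grown in McCoy's 5A with 10% FBS and penicillin/streptomycin at 37 °C, 5% CO2. Treated 24 h with 0.64, 1.6, 6.4, 16, 32 or 80 µg/mL (DMSO stock diluted in medium). MTT added, absorbance read at 540 nm. Viability taken relative to untreated control (100%); IC50 calculated. Four wells per concentration, three repeat experiments.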

MCF7 [7] = experiment: Cytotoxicity against human MCF7 cells at 16 ug/ml after 24 hrs by MTT assay; format: functional; how it was run: as §1
HT-29 [8] = experiment: Inhibition of DNA synthesis in human HT-29 cells after 48 hrs by BrdU incorporation assay; format: functional, cell-based
How it was run: (§4)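 HT-29 cells (McCoy's 5A, 10% FBS) seeded at 1 × 10^3 cells/mL. Exposed to three concentrations for 24 h and 48 h at 37 °C, with DMSO solvent control. BrdU label for 2 h, then fixation and anti-BrdU-POD for 90 min. Substrate colour read at 492 nm with blank subtracted. Triplicate wells, three experiments.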

MCF7 [9] = experiment: Cytotoxicity against human MCF7 cells at 32 ug/ml after 24 hrs by MTT assay; format: functional; how it was run: as §1
MCF7 [10] = experiment: Inhibition of DNA synthesis in human MCF7 cells after 48 hrs by BrdU incorporation assay; format: functional, cell-based; how it was run: as §2
HT-29 [11] = experiment: Cytotoxicity against human HT-29 cells at 1.6 ug/ml after 24 hrs by MTT assay; format: functional; how it was run: as §3
HT-29 [12] = experiment: Cytotoxicity against human HT-29 cells at 32 ug/ml after 24 hrs by MTT assay; format: functional; how it was run: as §3
HT-29 [13] = experiment: Inhibition of DNA synthesis in human HT-29 cells by BrdU incorporation assay; format: functional, cell-based; conditions: TDE = time-dependent effect; how it was run: as §4
HT-29 [14] = experiment: Cytotoxicity against human HT-29 cells at 0.64 ug/ml after 24 hrs by MTT assay; format: functional; how it was run: as §3
MCF7 [15] = experiment: Cytotoxicity against human MCF7 cells at 0.64 ug/ml after 24 hrs by MTT assay; format: functional; how it was run: as §1
HT-29 [16] = experiment: Cytotoxicity against human HT-29 cells at 80 ug/ml after 24 hrs by MTT assay; format: functional; how it was run: as §3
HT-29 [17] = experiment: Cytotoxicity against human HT-29 cells at 6.4 ug/ml after 24 hrs by MTT assay; format: functional; how it was run: as §3
HT-29 [18] = experiment: Cytotoxicity against human HT-29 cells at 16 ug/ml after 24 hrs by MTT assay; format: functional; how it was run: as §3
MCF7 [19] = experiment: Cytotoxicity against human MCF7 cells after 24 hrs by MTT assay; format: functional, cell-based; conditions: MCF7, 24 h; how it was run: as §1

Row | Structure (SMILES) | Activity (MCF7 [1]) | Activity (MCF7 [2]) | inhibition (MCF7 [3]) | Activity (HT-29 [4]) | Activity (MCF7 [5]) | IC50 (HT-29 [6]) | Activity (MCF7 [7]) | inhibition (HT-29 [8]) | Activity (MCF7 [9]) | inhibition (MCF7 [10]) | Activity (HT-29 [11]) | Activity (HT-29 [12]) | inhibition (HT-29 [13]) | Activity (HT-29 [14]) | Activity (MCF7 [15]) | Activity (HT-29 [16]) | Activity (HT-29 [17]) | Activity (HT-29 [18]) | IC50 (MCF7 [19])
1 | Cn1nnnc1SCC(=O)Nc1ccc(-c2nc(-c3ccccc3)c(-c3ccccc3)n2C)cc1 | 77.7% | 55.9% | tde | Active | 34.3% | 1.6 µg/mL (≈ 3.32 µM) | 63.7% | Dose-dependent effect | 77.5% | Dose-dependent effect | 49.8% | 84% | tde | 38% | 21.9% | 89% | 60.6% | 72.5% | 4.5 µg/mL (≈ 9.34 µM)
2 | Cn1c(-c2ccc(NC(=O)CN3CCN(c4ccccc4)CC3)cc2)nc(-c2ccccc2)c1-c1ccccc1 | 72.5% | 37.7% |  |  | 21.3% | 8.6 µg/mL (≈ 16.3 µM) | 59.6% |  | 63.6% |  | 26% | 60.5% |  | 17.3% | 12.1% | 63.7% | 46.5% | 55.4% | 10.7 µg/mL (≈ 20.3 µM)
3 | CN1CCN(CC(=O)Nc2ccc(-c3nc(-c4ccccc4)c(-c4ccccc4)n3C)cc2)CC1 | 50.3% | 28.6% |  |  | 2.9% | 35.5 µg/mL (≈ 76.2 µM) | 30.1% |  | 46.2% |  | 27.4% | 49.1% |  | 18.8% | 1.1% | 53.1% | 28.8% | 33.7% | 76.5 µg/mL (≈ 164 µM)
4 | Cn1c(-c2ccc(NC(=O)CSC3=NCCS3)cc2)nc(-c2ccccc2)c1-c1ccccc1 | 70% | 18.6% |  |  | 16.2% | 21 µg/mL (≈ 43.3 µM) | 41.8% |  | 52.5% |  | 30.4% | 59.4% |  | 16.8% | 10.3% | 75.2% | 31% | 43.3% | 26.7 µg/mL (≈ 55.1 µM)
5 | Cn1ccnc1SCC(=O)Nc1ccc(-c2nc(-c3ccccc3)c(-c3ccccc3)n2C)cc1 | 64% | 27.2% |  |  | 17.5% | 47.5 µg/mL (≈ 99 µM) | 32.4% |  | 43.4% |  | 23.8% | 41.1% |  | 13.6% | 10.3% | 69.4% | 30.7% | 36.5% | 46.5 µg/mL (≈ 97 µM)
6 | Cn1c(-c2ccc(NC(=O)CCl)cc2)nc(-c2ccccc2)c1-c1ccccc1 | 70% | 14.2% |  |  | 4.3% | 28.7 µg/mL (≈ 71.4 µM) | 15.2% |  | 42.8% |  | 14.4% | 53.2% |  | 7.2% | 3.4% | 76.1% | 15.1% | 23.7% | 42.6 µg/mL (≈ 106 µM)
7 | Cn1c(-c2ccc(NC(=O)CSc3nc4ccccc4s3)cc2)nc(-c2ccccc2)c1-c1ccccc1 | 76.6% | 27% |  |  | 2.1% | 18 µg/mL (≈ 33.8 µM) | 50.3% |  | 59% |  | 15.3% | 66% |  | 9.8% | 0.9% | 82.7% | 36.8% | 47.2% | 15.8 µg/mL (≈ 29.7 µM)
8 | Cn1c(-c2ccc(NC(=O)CSc3nc4ccccc4o3)cc2)nc(-c2ccccc2)c1-c1ccccc1 | 76.3% | 42.3% | tde | inactive | 27.4% | 11 µg/mL (≈ 21.3 µM) | 56% | Dose-dependent effect | 71.5% | Dose-dependent effect | 41% | 79.3% | tde | 24.8% | 18.7% | 81.5% | 44.9% | 56.2% | 11.2 µg/mL (≈ 21.7 µM)
9 | Cn1c(-c2ccc(NC(=O)CN3CCN(Cc4ccccc4)CC3)cc2)nc(-c2ccccc2)c1-c1ccccc1 | 49.5% | 23.8% |  |  | 13.3% | 65.5 µg/mL (≈ 121 µM) | 28.3% |  | 33.6% |  | 26% | 40% |  | 15.5% | 7.2% | 54.5% | 26.8% | 37% | > 80 µg/mL
10 | Cn1c(-c2ccc(NC(=O)CN3CCN(Cc4ccc(Cl)cc4)CC3)cc2)nc(-c2ccccc2)c1-c1ccccc1 | 52.9% | 33.4% |  |  | 11.8% | 12 µg/mL (≈ 20.8 µM) | 46.2% |  | 52.8% |  | 16.4% | 55.6% |  | 11.3% | 4.8% | 60.7% | 41.5% | 52.9% | 21 µg/mL (≈ 36.4 µM)
11 | CN(C)CCN1CCN(CC(=O)Nc2ccc(-c3nc(-c4ccccc4)c(-c4ccccc4)n3C)cc2)CC1 | 34.7% | 11.1% |  |  | 1.9% | > 80 µg/mL | 19.4% |  | 25.8% |  | 8% | 29.8% |  | 3.1% | 1.2% | 45.4% | 12.2% | 28.2% | > 80 µg/mL
12 | Cn1cnnc1SCC(=O)Nc1ccc(-c2nc(-c3ccccc3)c(-c3ccccc3)n2C)cc1 | 89.3% | 59.2% | tde | Active | 42.8% | 10.7 µg/mL (≈ 22.3 µM) | 61.2% | Dose-dependent effect | 89.2% | Dose-dependent effect | 40.8% | 86.1% | tde | 32% | 33.1% | 88% | 43.1% | 59.1% | 3.2 µg/mL (≈ 6.66 µM)
13 | Cc1nnc(SCC(=O)Nc2ccc(-c3nc(-c4ccccc4)c(-c4ccccc4)n3C)cc2)s1 | 85.2% | 67.8% | tde | Active | 37.5% | 2.7 µg/mL (≈ 5.43 µM) | 74.9% | Dose-dependent effect | 83.4% | Dose-dependent effect | 39.9% | 87.1% | tde | 34.8% | 35.1% | 90.5% | 73% | 83.3% | 3.2 µg/mL (≈ 6.43 µM)
14 | CCN1CCN(CC(=O)Nc2ccc(-c3nc(-c4ccccc4)c(-c4ccccc4)n3C)cc2)CC1 | 46.3% | 16.4% |  |  | 14.6% | 75 µg/mL (≈ 156 µM) | 32.8% |  | 38.6% |  | 13.9% | 38.8% |  | 7.4% | 4.7% | 51.2% | 17.2% | 28.4% | > 80 µg/mL
